High-throughput results as filed in PubChem.
CHT block – inhibitors of human choline transporter CHT; 0.86% of 310,000 active; High affinity choline transporter 1 (Homo sapiens), Q9GZV3; B-score at 10 µM; CHT-expressing cells, membrane potential dye, choline response; active compounds read low;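 active means B-score over 3 SD under the library average, and starting fluorescence ratio not unusually high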;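 further: choline stimulus applied at its EC90 after an EC20 pre-addition; B-score computed on integrated fluorescence ratio after choline addition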
Target sequence (Q9GZV3 whole entry, looked up): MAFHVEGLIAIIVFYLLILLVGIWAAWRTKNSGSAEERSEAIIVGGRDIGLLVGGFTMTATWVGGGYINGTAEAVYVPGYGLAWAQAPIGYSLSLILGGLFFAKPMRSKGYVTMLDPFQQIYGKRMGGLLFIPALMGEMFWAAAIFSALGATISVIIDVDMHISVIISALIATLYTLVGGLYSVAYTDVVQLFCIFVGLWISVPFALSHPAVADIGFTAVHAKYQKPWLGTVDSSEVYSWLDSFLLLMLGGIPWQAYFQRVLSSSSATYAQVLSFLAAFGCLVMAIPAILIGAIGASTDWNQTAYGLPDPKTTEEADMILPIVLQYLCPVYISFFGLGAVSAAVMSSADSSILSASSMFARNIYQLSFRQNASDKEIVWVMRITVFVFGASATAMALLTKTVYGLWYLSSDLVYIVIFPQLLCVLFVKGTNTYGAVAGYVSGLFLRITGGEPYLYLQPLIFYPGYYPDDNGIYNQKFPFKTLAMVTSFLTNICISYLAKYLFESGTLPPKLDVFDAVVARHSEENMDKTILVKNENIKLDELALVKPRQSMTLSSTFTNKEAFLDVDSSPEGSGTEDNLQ
PolyA inh – polyadenylation inhibitors in yeast reporter cells, primary screen, luminescence, S. cerevisiae. activity score, % at 12 µM. 0.02% of 300,000 active. S. cerevisiae SKY197-pL101 polyadenylation reporter, beta-gal luminescence; efflux-impaired pdr1/pdr3 knockout yeast; score 100 = 6 SD above DMSO;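 active means lowest replicate activity score at least 50, where 100 means six control SD above control mean; inconclusive means lowest score under 50 but half or more replicates reach 50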;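 further: yeast exposed to compound for 9 h at 30 °C; higher score means more reporter readthrough which indicates perturbed polyadenylation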
T cruzi inh – inhibitors of intracellular T. cruzi growth, primary screen, luminescence, NIH3T3 host cells. 1.4% of 300,000 active. T. cruzi beta-gal in NIH3T3, 90 h. inhibition, % (concentration not given with the values);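 active means mean inhibition across valid replicates above about 55%, limit read from the data; inconclusive means mean below that limit but half or more replicates reach it; inactive means mean below it, under half of replicates reach it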;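 further: signal also drops with host cell toxicity which is not excluded here; 0% = plate median of DMSO wells and 100% = zero luminescence signal; higher percent means less beta-gal luminescence so fewer parasites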
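Test system: β-gal T. cruzi (Tulahuen C4) inside NIH/3T3 cells / Quantity: 5,000 cells/well / Measured by: luminescence from GalScreen with 0.05% NP40, read after 60 min / Medium: DMEM plus 2% FBS / Measure: parasite load inhibition, % / Reagent: Tulahuen C4 trypomastigotes, 5000/well / Schedule: co-culture of at least 90 h after 3 h attachment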
CHT PAM – CHT positive allosteric modulators, primary screen, cell-based, membrane potential dye, choline EC20 | B-score at 10 µM | 0.49% of 310,000 active | CHT-expressing cells; active compounds read high; LV-AA mutant CHT in HEK293 cells | High affinity choline transporter 1 (Homo sapiens), Q9GZV3;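 active means initial fluorescence not abnormally high and integrated response B-score, plate-corrected, over 3 SD above library mean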
* marks the source's active call; other numbers are inactive results; i = inactive; ? = inconclusive; / = no result shown. Shown are actives, neighbours in structure and some others; about 2.6% of the full set was active somewhere.

SMILES | CHT block | PolyA inh | T cruzi inh | CHT PAM
Cc1cc(C)c(S(=O)(=O)c2ccc(F)cc2C)c(Cl)n1 | i | 6 | 55* | i
CCN(CC)CC#CCC(O)(c1ccccc1)C1CCCC1 (stereo not given) | i | -13 | 59* | i
CC1=C(C(=O)OCCCBr)C(c2ccc3c(c2)OCO3)NC(=O)N1 (stereo not given) | i | 15 | 1 | i
Cc1[nH][nH]c(=O)c1C=NCc1ccc(Cl)cc1 | i | -3 | -9 | i
Cc1ccc(CSc2nc3c(cc2C#N)CCC3)cc1 | i | 7 | 8 | i
O=[N+]([O-])c1cc(-c2ccc(/C=N/n3cnnc3)o2)ccc1Cl | i | -7 | 18 | 6.5*
COc1c(Cl)cc(Cl)cc1/C=N/NC(=O)c1nnn(-c2nonc2N)c1CN1CCC(C)CC1 | i | -10 | 33 | i
COc1ccc(C)cc1NC(=O)c1ccc([N+](=O)[O-])cc1[N+](=O)[O-] | i | -15 | 71* | i
CCCCOc1ccc(C(=O)NCC(=O)NC2CCN(Cc3ccccc3)CC2)cc1 | i | -6 | 18 | i
O=C(Oc1c(CN2CCOCC2)cc(Cl)c2cccnc12)c1cccs1 | i | -10 | 30 | i
CC1CC2=C(NC(=S)NC2c2cccc(F)c2)/C(=C/c2cccc(F)c2)C1 (stereo not given) | / | 10 | 59* | /
CN1CCN(/C=N/c2sc3c(c2C#N)CCCCC3)CC1 | i | 2 | 58* | i
Cc1nn(C)c(C(=O)Nc2ccc(S(=O)(=O)NC34CC5CC(CC(C5)C3)C4)cc2)c1Br | i | -24 | 59* | i
Cc1cc(C)c(S(=O)(=O)c2ccccc2Cl)c(Cl)n1 | i | -10 | 55* | i
CCCOc1ccc(-c2nn(-c3ccccc3)cc2/C=C2\SC(N)=NC2=O)cc1C | i | -4 | 56* | i
Cc1ccc(S(=O)(=O)NCC(c2cccnc2)N2CCN(Cc3ccccc3)CC2)cc1 (stereo not given) | i | -13 | 57* | i
CCc1cccc(CN2CCC(CNC(=O)Nc3ccc(Cl)cc3)CC2)c1 | i | 9 | 57* | i
O=C(c1ccc2c3n(nc2c1)-c1ccccc1CO3)N1CCCCC1 | -5.3* | -13 | -10 | i
Cn1cc(CN2CCCC(CO)(Cc3ccccc3)C2)c2ccccc21 (stereo not given) | i | -9 | 67* | i
COc1cccc(CNC(=O)[C@@H](C)N2C(=O)N3CCc4c([nH]c5ccc(OC)cc45)C3(C)C2=O)c1 (stereo not given in full) | i | -6 | -5 | i
Cc1ccc2[nH]c3c(=O)n(CC(=O)N4CCN(C)CC4)ncc3c2c1 | i | 10 | -24 | i
C#CCOCCOCCOCCNc1nc(N2CCN(C(=O)CCCCCCCCCCNC(=O)[C@H](CO)n3cc(CCCSC)nn3)CC2)nc(N2CCN(C(=O)CCCCCCCCCCNC(=O)[C@H](CCCCN)n3cc(C[C@@H](C)CC)nn3)CC2)n1 | i | 9 | 55* | i
Cc1onc(-c2c(F)cccc2Cl)c1C(=O)Nc1nnc(C(F)(F)F)s1 | -8.7* | 8 | -7 | i
Cc1cccc(OCCn2c(NC(=O)c3ccco3)nc3ccccc32)c1 | i | -25 | 60* | i
CC1CN(S(=O)(=O)c2cccc(C(=O)N(Cc3nnc(-c4ccccc4Cl)o3)C3CC3)c2)CC(C)O1 (stereo not given) | i | 20 | 19 | i
SMILES | CHT block | PolyA inh | T cruzi inh | CHT PAM
COc1ccc(C(=O)C2CCCN(Cc3cccn3-c3ccc(Cl)cn3)C2)c(OC)c1 (stereo not given) | i | 24 | 79* | i
COc1ccc(-n2nc(C(=O)c3cccs3)cc(-c3nc4ccccc4[nH]3)c2=N)cc1 | i | -11 | 73* | i
COc1cccc(C(=O)Oc2c(Br)cc(Br)cc2/C=N/NC(=O)c2cc(C)[nH]n2)c1 | i | -31 | 61* | i
COc1cccc(N2C(=O)N(c3ccccc3Cl)C3CS(=O)(=O)CC32)c1 (stereo not given) | i | -9 | 3 | i
Clc1ccc(SCc2cn3ccccc3n2)cc1 | i | -14 | -1 | i
CCOc1ccc(NC(=O)C(CC(=O)O)Cc2ccc(C)cc2)cc1 (stereo not given) | i | -23 | -6 | i
Cc1ccc2c(c1)N(C(=O)CCC(=O)NCc1cccc(F)c1)CCO2 | i | -3 | 5 | i
CNC(=S)N1CCN(CCNC2=CC(=O)CC(C)(C)C2)CC1 | i | 5 | -4 | i
O=C(CCN1CCN(c2ccccc2)CC1)N/N=C/c1ccc([N+](=O)[O-])o1 | i | -3 | 96* | i
CC(Oc1cc2oc(=O)c3c(c2cc1Cl)CCC3)C(=O)NCCN1CCOCC1 (stereo not given) | i | 3 | 4 | i
CCOc1ccc(C(=O)N(c2ccccn2)C2CCCCC2)cc1 | i | -2 | 2 | i
NS(=O)(=O)c1ccc(CCNC(=O)CNCCc2ccccc2)cc1 | i | 2 | -8 | i
COc1ccc(NC(=S)N(Cc2cccc(Br)c2)CC2CCC(C(=O)O)CC2)cc1 (stereo not given) | i | 1 | -6 | i
Cc1c(C(=O)Nc2ccc(Cl)cc2)c2ccccn2c1C(=O)c1ccccc1 | i | 2 | 11 | i
O=C1CN(CC(=O)NC2CCCc3ccccc32)CCN1 (stereo not given) | i | 9 | -12 | i
Cc1nn(S(=O)(=O)c2ccc([N+](=O)[O-])cc2)c(C)c1Sc1ccccc1 | i | -5 | 64* | i
Clc1ccc(C2=NCCN2)cc1 | i | -16 | 62* | i
Cc1c(C(=O)NCC2COc3ccccc3O2)oc2ccc(S(=O)(=O)N(C)C3CCCCC3)cc12 (stereo not given) | i | 4 | 75* | i
CN(C)CCOC(=O)COc1ccc(Cl)cc1 | i | / | / | i
Cc1cc(C)c(S(=O)(=O)N2CCCC(C(=O)NC3CCCC3)C2)c(C)c1 (stereo not given) | i | 24 | -2 | i
COc1ccccc1CCC(=O)OCC(=O)Nc1cc(C)nn1-c1ccccc1 | i | 10 | -6 | i
CCC(c1nnnn1CCc1ccccc1)N(Cc1ccco1)Cc1cc2c(C)ccc(C)c2[nH]c1=O (stereo not given) | i | -6 | 55* | i
Cc1ccc(NCc2ccccc2)cc1 | i | -6 | 58* | i
O=C(Nc1cc(-c2nc3ccccc3s2)ccc1Cl)c1ccc2c(c1)OCO2 | i | 2 | -15 | i
OC(CNCc1cccnc1)COc1ccc2ccccc2c1 (stereo not given) | i | 2 | 3 | i
CCOC(=O)c1c(NC(=O)CN2CCCCC2)sc(CN(C)C)c1-c1ccccc1 | i | -7 | 68* | i
O=C(/C=C/c1ccc(F)cc1)N1CC[C@@]2(O)CCCC[C@H]2C1 | i | 10 | 2 | i
